Experimental data taken from paper PMC7114883 (ACS Omega, 2020).
Values after ≈ are worked out from the molar mass of the structure shown. Read-outs that look alike come from different tables or passages of the source.

Columns and labels:
P. falciparum NF54 [1] = settings: read-out: IC50 PfNF54; reference drugs; ref Singh et al. 33; cited from earlier work
P. falciparum K1 [2] = settings: read-out: IC50 PfK1; reference drugs; ref Singh et al. 33; cited from earlier work
hERG channel = hERG channel (Homo sapiens, UniProt Q12809); test: hERG channel inhibition; type: biochemical
Solubility at pH 6.8 = type: physicochemical; settings: pH 6.8, aqueous buffer
[3] = PAMPA parallel artificial membrane permeability assay; type: in vitro ADME; settings: fraction absorbed
[4] = In vitro metabolic stability in mouse liver microsomes; type: in vitro ADME
[5] = In vitro metabolic stability in human liver microsomes; type: in vitro ADME
P. falciparum NF54 [6] = test: Pf NF54 activity determined at NITD; type: cell-based; settings: Plasmodium falciparum, NF54, read-out: IC50 PfNF54
[7] = Aqueous solubility, miniaturized shake flask method; type: physicochemical; settings: aqueous solution, 25 °C, thermodynamic from solid
[8] = Microsomal metabolic stability, human liver microsomes; type: in vitro ADME; settings: pooled human liver microsomes, pH 7.4
Procedure, shortened: (§1)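 Test compound at 0.1 μM incubated at 37 °C, in duplicate, with liver microsomes (mouse, rat or pooled human; final protein 0.4 mg/mL) in 0.1 M phosphate buffer pH 7.4, with and without 1 mM NADPH. Quenched with ice-cold acetonitrile containing internal standard, centrifuged, and supernatant analysed by LC–MS/MS. Parent remaining after 30 min expressed as percent.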

[9] = Microsomal metabolic stability, mouse liver microsomes; type: in vitro ADME; settings: pH 7.4
Procedure, shortened: as §1

[10] = Microsomal metabolic stability, rat liver microsomes; type: in vitro ADME; settings: pH 7.4
Procedure, shortened: as §1

[11] = Pharmacokinetic studies in rats; type: in vivo; settings: rat, plasma, iv, 1 mg/kg
[12] = P. berghei mouse model efficacy; type: in vivo, Plasmodium berghei (NMRI mice); settings: female, NMRI, plasma, po, 100 mg/kg
[13] = P. falciparum SCID mouse model efficacy; type: in vivo, Plasmodium falciparum (NOD-scid IL-2Rγnull mice); settings: female, NOD-scid IL-2Rγnull, plasma, po, 25 mg/kg
P. falciparum NF54 [14] = test: In vitro antiplasmodium assay; type: cell-based, Plasmodium falciparum; settings: for in vitro antiplasmodium activity (in words): authors' Pf assays
P. falciparum K1 [15] = test: In vitro antiplasmodium assay; type: cell-based; settings: Plasmodium falciparum, K1, read-out: IC50 PfK1
[16] = system: Chinese hamster ovarian (CHO) cell line; test: Cytotoxicity MTT assay; type: cell-based; settings: CHO cells, relative to 4-unsubstituted compound 3
[17] = system: Chinese hamster ovarian (CHO) cell line; settings: read-out: IC50 (CHO); reference drug; ref Singh et al. 33; cited from earlier work
[18] = Plasmodium falciparum, NF54, read-out: IC50 PfNF54, drug-sensitive NF54 strain, mean of ≥2 independent experiments
[19] = read-out: IC50 PfNF54, drug-sensitive NF54 strain, mean of ≥2 independent experiments

hERG channel, sequence (Q12809 whole entry): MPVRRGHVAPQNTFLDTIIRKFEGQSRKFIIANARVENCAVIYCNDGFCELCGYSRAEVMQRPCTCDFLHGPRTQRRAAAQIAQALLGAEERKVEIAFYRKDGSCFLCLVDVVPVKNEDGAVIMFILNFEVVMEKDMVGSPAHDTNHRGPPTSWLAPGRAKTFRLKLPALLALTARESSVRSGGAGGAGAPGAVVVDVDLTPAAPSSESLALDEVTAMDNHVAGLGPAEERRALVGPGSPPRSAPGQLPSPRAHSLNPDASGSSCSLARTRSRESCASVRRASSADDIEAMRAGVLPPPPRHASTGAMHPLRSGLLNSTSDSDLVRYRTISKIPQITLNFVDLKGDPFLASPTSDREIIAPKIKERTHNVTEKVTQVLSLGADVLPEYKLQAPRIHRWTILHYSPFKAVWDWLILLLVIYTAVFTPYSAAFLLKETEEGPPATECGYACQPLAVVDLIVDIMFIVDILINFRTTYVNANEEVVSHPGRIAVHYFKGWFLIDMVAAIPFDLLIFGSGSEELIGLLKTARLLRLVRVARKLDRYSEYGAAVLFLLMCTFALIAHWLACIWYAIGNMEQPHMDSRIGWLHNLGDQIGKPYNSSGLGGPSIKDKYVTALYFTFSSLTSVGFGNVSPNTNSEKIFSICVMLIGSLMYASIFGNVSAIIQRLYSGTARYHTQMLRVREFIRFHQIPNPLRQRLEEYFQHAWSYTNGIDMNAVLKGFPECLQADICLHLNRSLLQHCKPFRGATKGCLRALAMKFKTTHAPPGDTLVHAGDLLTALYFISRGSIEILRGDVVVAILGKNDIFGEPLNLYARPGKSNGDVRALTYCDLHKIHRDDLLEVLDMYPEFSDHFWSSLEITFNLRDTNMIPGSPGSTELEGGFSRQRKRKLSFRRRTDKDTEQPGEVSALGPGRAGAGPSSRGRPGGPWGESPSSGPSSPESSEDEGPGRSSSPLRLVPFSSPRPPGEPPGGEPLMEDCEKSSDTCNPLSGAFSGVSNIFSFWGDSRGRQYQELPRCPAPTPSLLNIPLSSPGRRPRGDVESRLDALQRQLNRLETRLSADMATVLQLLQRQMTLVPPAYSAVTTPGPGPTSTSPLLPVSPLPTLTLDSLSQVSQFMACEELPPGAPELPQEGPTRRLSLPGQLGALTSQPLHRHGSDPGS

| Structure (SMILES) | remaining at 0.5 h, 0.1 μM [8] [%] | remaining at 0.5 h, 0.1 μM [9] [%] | remaining at 0.5 h, 0.1 μM [10] [%] | IC50 (P. falciparum NF54 [14]; [18]) [µM] | IC50 (hERG channel) [µM] | in vitro antiplasmodium activity (in words) (P. falciparum NF54 [14]) | further results |
| --- | --- | --- | --- | --- | --- | --- | --- |
| C[C@H]1[C@H](OC(=O)CCC(=O)O)O[C@@H]2O[C@@]3(C)CC[C@H]4[C@H](C)CC[C@@H]1[C@@]24OO3 [Artesunate] |  |  |  |  |  |  | IC50 (P. falciparum NF54 [1]): 0.004 µM; IC50 (P. falciparum K1 [2]): 0.003 µM |
| CCN(CC)CCCC(C)Nc1ccnc2cc(Cl)ccc12 (stereo not shown) [Chloroquine] |  |  |  |  |  |  | IC50 (P. falciparum NF54 [1]): 0.016 µM; IC50 (P. falciparum K1 [2]): 0.194 µM |
| c1ccc(Cn2c(N3CCNCC3)nc3ccccc32)cc1 [Compound 1, Lerisetron, reference compound] |  |  |  |  | 0.32 |  | solubility (Solubility at pH 6.8): > 1000 µM; PAMPA (%FA) [3]: 99 %FA; In vitro metabolic stability in liver microsomes, mouse [4]: 29 µL/min/mg; In vitro metabolic stability in liver microsomes, human [5]: 26.6 µL/min/mg; IC50 (P. falciparum NF54 [6]): 0.81 µM |
| Cl.Clc1ccc2c(c1)nc(N1CCNCC1)n2Cc1ccccc1 [Compound 3] | 74.4 | 63 | 42.1 |  | 0.009 |  | solubility at 20 h ([7]; pH 2, simulated gastric fluid): 150 µM; solubility at 20 h ([7]; pH 6.5, aqueous buffer): 140 µM; half-life [11]: 1.98 h; AUC [12]: 377 µM·h; Cmax [12]: 20.6 µM; AUC [13]: 86 µM·h; Cmax [13]: 5.2 µM; solubility (Solubility at pH 6.8): 770 µM; PAMPA (%FA) [3]: 99 %FA |
| FC(F)(F)c1ccc2c(c1)nc(N1CCNCC1)n2Cc1ccccc1 [Compound 14c] | 92.2 | 82 | 95.6 |  | 0.15 |  |  |
| O=C1CN(c2nc3cc(Cl)ccc3n2Cc2ccccc2)CCN1 [Compound 17] |  |  |  | > 1 | 2.3 |  |  |
| CC(=O)N1CCN(c2nc3cc(Cl)ccc3n2Cc2ccccc2)CC1 [Compound 18] |  |  |  | > 1 | 0.39 |  |  |
| N#CCN1CCN(c2nc3cc(Cl)ccc3n2Cc2ccccc2)CC1 [Compound 19] | 8.6 | 2 | 1.2 | 0.306 | 0.18 |  | IC50 (P. falciparum K1 [15]): 0.454 µM; solubility at 20 h ([7]; pH 2, simulated gastric fluid): > 150 µM; solubility at 20 h ([7]; pH 6.5, aqueous buffer): < 5 µM |
| Cc1ccc(C(=O)N2CCN(c3nc4cc(Cl)ccc4n3Cc3ccccc3)CC2)cc1 [Compound 23] |  |  |  | > 10 |  | completely inactive |  |
| NCCNc1nc2cc(Cl)ccc2n1Cc1ccccc1 [Compound 33, N^1-(1-benzyl-5-chloro-1H-benzo[d]imidazol-2-yl)ethane-1,2-diamine] | 98.9 | 71.2 | 88 |  | 2.2 |  | hERG safety window (hERG channel; hERG versus antiplasmodium activity): 10 fold |
| NCCCNc1nc2cc(Br)ccc2n1Cc1ccccc1 [Compound 41, N^1-(1-Benzyl-5-bromo-1H-benzo[d]imidazol-2-yl)propane-1,3-diamine] | 99.4 | 98.6 | 97 |  |  |  |  |
| Clc1ccc2c(c1)nc(C1CCNCC1)n2Cc1ccccc1 [Compound 46a, 1-Benzyl-5-chloro-2-(piperidin-4-yl)-1H-benzo[d]imidazole] | 91.8 | 97.6 | 92.9 |  | 0.46 |  | IC50 (P. falciparum NF54 [14]; [19]): 0.0379 µM |
| COC(=O)c1ccc2c(c1)nc(C1CCNCC1)n2Cc1ccccc1 [Compound 46d] |  |  |  |  |  | inactive |  |
| CS(=O)(=O)c1ccc2c(c1)nc(C1CCNCC1)n2Cc1ccccc1.Cl [Compound 46e] |  |  |  |  |  | inactive |  |
| c1ccc(Cn2c(N3CCNCC3)nc3cnccc32)cc1 [Compound 57b] |  |  |  | > 1 |  | inactive |  |
| Cl.Cn1c(N2CCNCC2)nc2ccccc21 [Compound 60, 1-methyl-2-(piperazin-1-yl)-1H-benzo[d]imidazole hydrochloride] |  |  |  |  |  | inactive | IC50 (P. falciparum NF54 [14]; Plasmodium falciparum, NF54, read-out: IC50 PfNF54): > 10 µM |
| CC[C@H]1CN2CCc3cc(OC)c(OC)cc3[C@@H]2C[C@@H]1C[C@H]1NCCc2cc(OC)c(OC)cc21 [Emetine] |  |  |  |  |  |  | IC50 [17]: 0.095 µM |

Now from value to compound, other results behind:

| remaining at 0.5 h, 0.1 μM [8] [%] | remaining at 0.5 h, 0.1 μM [9] [%] | remaining at 0.5 h, 0.1 μM [10] [%] | IC50 (P. falciparum NF54 [14]; [18]) [µM] | Structure (SMILES) | IC50 (hERG channel) [µM] | in vitro antiplasmodium activity (in words) (P. falciparum NF54 [14]) | further results |
| --- | --- | --- | --- | --- | --- | --- | --- |
|  |  |  | > 10 | c1ccc2c(c1)nc(N1CCNCC1)n2Cc1ccncc1 [Compound 14i] |  | inactive |  |
|  |  |  | > 1 | Clc1ccc2c(c1)nc(N1CCOCC1)n2Cc1ccccc1 [Compound 16a, 4-(1-Benzyl-5-chloro-1H benzo[d]imidazol-2-yl)morpholine] |  |  |  |
| 88.2 | 94 | 89.8 |  | Brc1ccc2c(c1)nc(N1CCNCC1)n2Cc1ccccc1 [Compound 16b, 1-Benzyl-5-bromo-2-(piperazin-1-yl)-1H-benzo[d]imidazole] | 0.03 |  | IC50 (P. falciparum NF54 [14]; [19]): 0.0424 µM |
|  |  |  | > 1 | Cl.Clc1ccc2c(c1)nc(N1CCNCC1)n2CCc1ccccc1 [Compound 16g, 5-Chloro-1-phenethyl-2-(piperazin-1-yl)-1H-benzo[d]imidazole Hydrochloride] |  | inactive |  |
|  |  |  | > 10 | O=C(O)CN1CCN(c2nc3cc(Cl)ccc3n2Cc2ccccc2)CC1 [Compound 20] |  | inactive | solubility at 20 h ([7]; pH 6.5, aqueous buffer): 200 µM (≈ 77 µg/mL) |
|  |  |  | 9.51 | O=C(NCCCNc1nc2ccccc2n1Cc1ccccc1)c1cc(Cl)cc(Cl)c1 [Compound 21] |  | completely inactive | solubility at 20 h ([7]; pH 2, simulated gastric fluid): 10 µM (≈ 4.53 µg/mL) |
|  |  |  | > 10 | Cc1ccc(C(=O)N2CCN(c3nc4ccccc4n3C)CC2)cc1.Cl [Compound 22] |  | completely inactive |  |
|  |  |  | 5.26 | O=S(=O)(c1ccc(Cl)cc1)N1CCN(c2nc3cc(Cl)ccc3n2Cc2ccccc2)CC1 [Compound 25] |  | completely inactive |  |
|  |  |  | 0.6 | Cc1ccc(Cn2c(N3CCC(C(=O)NCc4cccs4)CC3)nc3ccccc32)cc1 [Compound 26, 1-(1-(4-methylbenzyl)-1H-benzo[d]imidazol-2-yl)-N-(thiophen-2-ylmethyl)piperidine-4-carboxamide] |  | weakly active | solubility at 20 h ([7]; pH 6.5, aqueous buffer): < 5 µM |
| 23.2 | 31.3 | 36.5 |  | C[C@@H]1CN(c2nc3cc(Cl)ccc3n2Cc2ccccc2)C[C@H](C)N1 [Compound 27] | 0.017 |  |  |
| 80.9 | 76 | 39.9 |  | NC1CCN(c2nc3cc(Cl)ccc3n2Cc2ccccc2)CC1 [Compound 28] | 0.07 |  |  |
| 76.3 | 72.5 | 66.1 |  | Cl.Clc1ccc2c(nc(N3CCNCC3)n2Cc2ccccc2)c1Cl [Compound 42a] | 0.59 |  | fold more cytotoxic than 3 [16]: ~4 fold |
| 97.4 | 91.6 | 93.8 |  | Clc1ccc2c(nc(N3CCNCC3)n2Cc2ccccc2)c1Br [Compound 42k] |  |  | fold more cytotoxic than 3 [16]: ~4 fold |
| 99.3 | 97.4 | 97.7 |  | Brc1ccc2c(c1)nc(C1CCNCC1)n2Cc1ccccc1 [Compound 46b] |  |  |  |
|  |  |  | 9.77 | Cl.c1ccc(Cn2c(N3CCNCC3)nc3ccccc32)nc1 [Compound 59] |  | inactive |  |
